Test results from ChEMBL document CHEMBL1806486, “Discovery and evaluation of 3-phenyl-1H-5-pyrazolylamine-based derivatives as potent, selective and efficacious inhibitors of FMS-like tyrosine kinase-3 (FLT3)” (Bioorg Med Chem, 2011).
Calls of active or inactive are those of the source. No cut-off for these calls is given here.

What was measured:
[1] = tested on: Mus musculus; test: Toxicity in athymic nu/nu nude mouse harboring xenografted human MV4:11 cells assessed as reduction of body weight at 50 mg/kg, iv for continuous 5 days; type: organism-based; design: dose 50 mg/kg, route intravenous; scale not given: the % may be the effect or the level left; settings: in vivo, 120 h
[2] = tested on: Mus musculus; test: Toxicity in athymic nu/nu nude mouse harboring xenografted huma MOLM13 cells assessed as reduction of body weight at 50 mg/kg, iv for continuous 5 days; type: organism-based, MOLM-13; design: dose 50 mg/kg, route intravenous; scale not given: the % may be the effect or the level left; settings: in vivo, 120 h
[3] = tested on: MV4-11; test: Antitumor activity against human MV4-11 cells xenografted in athymic nu/nu nude mouse assessed as tumor regrowth at 50 mg/kg, iv qd for 1 to 5 and 8 to 12 days measured after 20 days; type: functional, organism-based; design: dose 50 mg/kg
Method in brief: (§1)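 Nude nu/nu mice (9 weeks old) received 1 × 10^6 MV4;11 cells s.c. in the left flank. Treatment began at a mean tumor volume of about 500 mm3, with n = 8 per group. Dosing was iv once daily at 10, 25 or 50 mg/kg on days 1–5 and 8–12, in DMSO/Cremophor/saline vehicle, with vehicle controls. Tumor volume was measured by caliper as (width × length²)/2.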

[4] = target: Vascular endothelial growth factor receptor 3 (Homo sapiens) (UniProt P35916); test: Inhibition of VEGFR3 at 0.1 uM
[5] = Half life in Sprague-Dawley rat at 5 mg/kg, iv and 20 mg/kg, po; type: ADME, organism-based; settings: in vivo
[6] = tested on: MOLM-13; test: Antitumor activity against human MOLM13 cells xenografted in iv dosed athymic nu/nu nude mouse assessed as inhibition of tumor growth administered qd for two weeks; type: functional, organism-based
Method in brief: (§2)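 Athymic nu/nu mice (9 weeks old) received 1 × 10^6 MOLM-13 cells s.c. in the left flank. They were randomized at a mean tumor volume of about 200 mm3, with 7–8 per group. Dosing was iv once daily at 10 or 50 mg/kg on days 1–5 and 8–12, in 10% DMSO/20% Cremophor/70% saline. Vehicle controls were dosed the same way. Caliper volume = (width × length²)/2, reported as mean ± SEM.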

[7] = tested on: MOLM-13; test: Antiproliferation activity against human MOLM13 cells expressing FLT3 mutation assessed as cell viability after 72 hrs by MTS method; type: functional; settings: MOLM-13, 72 h
[8] = tested on: MV4-11; test: Antitumor activity against human MV4-11 cells xenografted in athymic nu/nu nude mouse assessed as inhibition of tumor growth at 50 mg/kg, iv qd for 1 to 5 and 8 to 12 days measured after completion of treatment; type: functional, organism-based; design: dose 50 mg/kg; method in brief: as §1
[9] = tested on: MOLT-4; test: Antiproliferation activity against human MOLT4 after 72 hrs by MTS method; type: functional; settings: MOLT-4, 72 h
[10] = target: Proto-oncogene tyrosine-protein kinase Src (Homo sapiens) (UniProt P12931); test: Inhibition of SRC at 0.1 uM
[11] = tested on: MOLM-13; test: Antitumor activity against human MOLM13 cells xenografted in athymic nu/nu nude mouse assessed as tumor growth regression at 50 mg/kg, iv qd administered for 1 to 5 and 8 to 12 days; type: functional, organism-based; design: dose 50 mg/kg; method in brief: as §2
[12] = tested on: Mus musculus; test: Toxicity in normal mouse assessed as reduction of body weight at 50 mg/kg, iv for continuous 5 days; settings: in vivo, 120 h
[13] = target: Platelet-derived growth factor receptor alpha (Homo sapiens) (UniProt P16234); test: Inhibition of PDGFR alpha at 0.1 uM
[14] = target: High affinity nerve growth factor receptor (Homo sapiens) (UniProt P04629); test: Inhibition of TRKA at 0.1 uM
[15] = tested on: MOLM-13; test: Antitumor activity against human MOLM13 cells xenografted in athymic nu/nu nude mouse assessed as inhibition of tumor growth at 10 mg/kg, iv qd administered for 1 to 5 and 8 to 12 days measured during first 5 days of treatment; type: functional, organism-based; design: dose 10 mg/kg; method in brief: as §2
[16] = tested on: MV4-11; test: Antiproliferation activity against FLT3/ITD harboring human MV4-11 cells after 72 hrs by MTS method; type: functional; settings: MV4-11, 72 h
[17] = target: Platelet-derived growth factor receptor beta (Homo sapiens) (UniProt P09619); test: Inhibition of PDGFR beta at 0.1 uM
[18] = target: Vascular endothelial growth factor receptor 1 (Homo sapiens, UniProt P17948); test: Inhibition of recombinant GST-tagged VEGFR1 expressed in Sf9 insect cells after 120 mins by Kinase-Glo assay
Method in brief: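 GST-VEGFR1 (R781–I1338) or GST-VEGFR2 (V789–V1356) kinase domain, 50–100 ng, from Sf9 cells. Read-out was Kinase-Glo Plus luminescence.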

[19] = tested on: U-937; test: Antiproliferation activity against human FLT3 gene-deficient U937 cells after 72 hrs by MTS method; type: functional; settings: U-937, 72 h
[20] = Antiproliferation activity against human RS4:11 cells expressing wild type FLT3 after 72 hrs by MTS method; type: functional; settings: RS4-11, 72 h
[21] = target: Mast/stem cell growth factor receptor Kit (Homo sapiens) (UniProt P10721); test: Inhibition of c-Kit at 0.1 uM
[22] = target: Macrophage colony-stimulating factor 1 receptor (Homo sapiens) (UniProt P07333); test: Inhibition of CSF1R at 0.1 uM
[23] = Clearance in Sprague-Dawley rat at 5 mg/kg, iv and 20 mg/kg, po; type: ADME, organism-based; settings: in vivo
[24] = target: T1, Aurora kinase A (Homo sapiens, UniProt O14965); test: Inhibition of recombinant GST-tagged Aurora A expressed in Sf9 insect cells after 90 mins by Kinase-Glo assay
T1 sequence (O14965 whole entry): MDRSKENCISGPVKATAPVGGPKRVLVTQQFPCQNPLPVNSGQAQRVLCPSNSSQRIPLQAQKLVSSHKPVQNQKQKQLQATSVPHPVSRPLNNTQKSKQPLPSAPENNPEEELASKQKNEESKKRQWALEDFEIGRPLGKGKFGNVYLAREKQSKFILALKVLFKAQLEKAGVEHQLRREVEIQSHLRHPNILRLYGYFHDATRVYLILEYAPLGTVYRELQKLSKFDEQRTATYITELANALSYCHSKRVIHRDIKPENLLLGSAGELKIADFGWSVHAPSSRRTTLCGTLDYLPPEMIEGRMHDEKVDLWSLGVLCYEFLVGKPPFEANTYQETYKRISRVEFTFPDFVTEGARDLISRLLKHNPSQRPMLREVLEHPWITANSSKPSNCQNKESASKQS
Method in brief: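 GST-Aurora A kinase domain (S123–S401, 150 ng) from Sf9 cells. Buffer was 50 mM Tris-HCl pH 7.4 with 10 mM NaCl, 10 mM MgCl2, 0.01% BSA and 1 mM DTT. Kinase-Glo Plus was added for 20 min at 25 °C before the luminescence read.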

[25] = target: Proto-oncogene tyrosine-protein kinase receptor Ret (Homo sapiens) (UniProt P07949); test: Inhibition of RET at 0.1 uM
[26] = AUC (0 to infinity) in Sprague-Dawley rat at 5 mg/kg, iv and 20 mg/kg, po; type: ADME, organism-based; settings: plasma
[27] = target: Vascular endothelial growth factor receptor 2 (Homo sapiens, UniProt P35968); test: Inhibition of recombinant GST-tagged VEGFR2 expressed in Sf9 insect cells after 120 mins by Kinase-Glo assay; type: cell-based
[28] = tested on: K562; test: Antiproliferation activity against human K562 cells expressing wild type BCR/ABL after 72 hrs by MTS method; type: functional; settings: K562, 72 h

High affinity nerve growth factor receptor (Homo sapiens), sequence (P04629 33-796 limits assumed): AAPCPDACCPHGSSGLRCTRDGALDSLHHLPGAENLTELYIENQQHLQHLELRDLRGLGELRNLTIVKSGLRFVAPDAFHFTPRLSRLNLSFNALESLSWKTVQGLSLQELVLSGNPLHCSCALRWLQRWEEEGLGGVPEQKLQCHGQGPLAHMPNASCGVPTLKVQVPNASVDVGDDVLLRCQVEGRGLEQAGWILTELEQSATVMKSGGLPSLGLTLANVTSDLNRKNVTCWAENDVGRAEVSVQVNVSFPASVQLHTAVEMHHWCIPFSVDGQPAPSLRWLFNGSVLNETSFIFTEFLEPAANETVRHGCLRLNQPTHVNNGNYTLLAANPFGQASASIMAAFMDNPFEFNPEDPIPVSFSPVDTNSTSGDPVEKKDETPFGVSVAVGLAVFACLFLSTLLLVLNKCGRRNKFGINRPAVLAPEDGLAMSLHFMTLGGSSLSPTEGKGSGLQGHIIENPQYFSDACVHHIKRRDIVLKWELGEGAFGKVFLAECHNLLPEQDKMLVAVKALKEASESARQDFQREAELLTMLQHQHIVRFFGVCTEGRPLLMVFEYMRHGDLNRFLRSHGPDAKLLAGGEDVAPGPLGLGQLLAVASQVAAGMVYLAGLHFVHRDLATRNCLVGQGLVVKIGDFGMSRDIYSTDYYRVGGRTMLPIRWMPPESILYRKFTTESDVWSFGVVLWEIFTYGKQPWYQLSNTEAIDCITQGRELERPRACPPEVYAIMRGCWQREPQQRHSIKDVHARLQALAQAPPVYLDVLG
Platelet-derived growth factor receptor alpha (Homo sapiens), sequence (P16234 whole entry): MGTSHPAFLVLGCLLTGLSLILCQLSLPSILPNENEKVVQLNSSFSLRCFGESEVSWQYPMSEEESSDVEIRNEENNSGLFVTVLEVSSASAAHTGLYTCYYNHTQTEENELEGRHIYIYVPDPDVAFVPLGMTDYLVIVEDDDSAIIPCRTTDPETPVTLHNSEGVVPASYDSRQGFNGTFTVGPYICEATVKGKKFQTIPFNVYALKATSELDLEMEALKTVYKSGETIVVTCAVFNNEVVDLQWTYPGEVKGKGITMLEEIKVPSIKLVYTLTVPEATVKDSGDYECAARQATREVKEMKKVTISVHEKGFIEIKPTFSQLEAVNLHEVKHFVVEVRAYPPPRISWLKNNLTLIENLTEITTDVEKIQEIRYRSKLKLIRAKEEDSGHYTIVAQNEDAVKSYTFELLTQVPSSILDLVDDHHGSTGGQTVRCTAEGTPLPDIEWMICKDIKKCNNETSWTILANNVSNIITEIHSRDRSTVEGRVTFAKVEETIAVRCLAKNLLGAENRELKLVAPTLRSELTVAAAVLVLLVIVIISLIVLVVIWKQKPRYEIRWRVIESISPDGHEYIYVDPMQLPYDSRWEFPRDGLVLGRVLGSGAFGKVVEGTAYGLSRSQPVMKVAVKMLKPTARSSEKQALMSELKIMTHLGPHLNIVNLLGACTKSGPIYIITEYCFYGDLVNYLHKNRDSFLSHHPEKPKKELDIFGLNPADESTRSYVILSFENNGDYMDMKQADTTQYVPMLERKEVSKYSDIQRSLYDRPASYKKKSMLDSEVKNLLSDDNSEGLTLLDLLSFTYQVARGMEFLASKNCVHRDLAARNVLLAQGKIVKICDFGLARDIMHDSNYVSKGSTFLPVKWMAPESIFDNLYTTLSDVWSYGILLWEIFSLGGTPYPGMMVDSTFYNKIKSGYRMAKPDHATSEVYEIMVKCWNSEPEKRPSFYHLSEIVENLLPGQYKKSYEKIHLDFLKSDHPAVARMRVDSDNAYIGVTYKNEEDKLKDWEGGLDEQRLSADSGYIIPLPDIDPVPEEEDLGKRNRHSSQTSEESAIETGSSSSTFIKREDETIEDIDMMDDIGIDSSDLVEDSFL
Vascular endothelial growth factor receptor 2, sequence (P35968 whole entry): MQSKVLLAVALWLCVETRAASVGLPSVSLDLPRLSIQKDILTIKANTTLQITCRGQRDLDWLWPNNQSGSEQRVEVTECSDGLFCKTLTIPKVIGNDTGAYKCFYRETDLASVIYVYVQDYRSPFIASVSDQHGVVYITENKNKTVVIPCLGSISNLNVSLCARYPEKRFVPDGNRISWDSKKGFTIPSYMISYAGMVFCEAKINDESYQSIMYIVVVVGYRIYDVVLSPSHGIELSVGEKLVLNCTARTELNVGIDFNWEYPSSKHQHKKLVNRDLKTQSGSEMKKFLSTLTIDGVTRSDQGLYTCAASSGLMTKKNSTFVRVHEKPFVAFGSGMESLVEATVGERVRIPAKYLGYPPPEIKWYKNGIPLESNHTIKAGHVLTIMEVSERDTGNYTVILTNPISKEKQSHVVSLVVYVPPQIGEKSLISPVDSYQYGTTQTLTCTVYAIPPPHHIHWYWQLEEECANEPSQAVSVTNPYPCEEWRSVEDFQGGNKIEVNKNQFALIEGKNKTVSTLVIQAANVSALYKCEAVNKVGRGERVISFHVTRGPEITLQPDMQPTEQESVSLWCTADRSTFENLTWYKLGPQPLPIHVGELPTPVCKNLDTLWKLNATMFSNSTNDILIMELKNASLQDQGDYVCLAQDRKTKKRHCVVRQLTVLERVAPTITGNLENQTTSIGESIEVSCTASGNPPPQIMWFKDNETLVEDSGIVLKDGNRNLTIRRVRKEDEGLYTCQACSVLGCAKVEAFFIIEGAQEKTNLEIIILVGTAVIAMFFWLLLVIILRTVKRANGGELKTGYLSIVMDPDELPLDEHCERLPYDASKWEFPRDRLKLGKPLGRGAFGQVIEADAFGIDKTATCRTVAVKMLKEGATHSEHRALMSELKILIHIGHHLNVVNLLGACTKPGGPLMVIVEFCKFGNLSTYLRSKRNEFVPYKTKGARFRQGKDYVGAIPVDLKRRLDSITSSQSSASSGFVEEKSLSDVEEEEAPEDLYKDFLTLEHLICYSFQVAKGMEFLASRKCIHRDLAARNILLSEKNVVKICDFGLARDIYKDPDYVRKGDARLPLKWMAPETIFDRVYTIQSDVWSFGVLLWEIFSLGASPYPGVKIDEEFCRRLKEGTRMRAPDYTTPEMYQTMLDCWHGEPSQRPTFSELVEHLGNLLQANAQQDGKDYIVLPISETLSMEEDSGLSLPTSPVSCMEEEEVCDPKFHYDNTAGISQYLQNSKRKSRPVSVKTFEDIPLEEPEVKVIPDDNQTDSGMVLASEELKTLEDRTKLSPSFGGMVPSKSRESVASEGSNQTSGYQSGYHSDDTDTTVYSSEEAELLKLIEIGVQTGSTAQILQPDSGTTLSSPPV
Proto-oncogene tyrosine-protein kinase Src (Homo sapiens), sequence (P12931 2-536 limits assumed): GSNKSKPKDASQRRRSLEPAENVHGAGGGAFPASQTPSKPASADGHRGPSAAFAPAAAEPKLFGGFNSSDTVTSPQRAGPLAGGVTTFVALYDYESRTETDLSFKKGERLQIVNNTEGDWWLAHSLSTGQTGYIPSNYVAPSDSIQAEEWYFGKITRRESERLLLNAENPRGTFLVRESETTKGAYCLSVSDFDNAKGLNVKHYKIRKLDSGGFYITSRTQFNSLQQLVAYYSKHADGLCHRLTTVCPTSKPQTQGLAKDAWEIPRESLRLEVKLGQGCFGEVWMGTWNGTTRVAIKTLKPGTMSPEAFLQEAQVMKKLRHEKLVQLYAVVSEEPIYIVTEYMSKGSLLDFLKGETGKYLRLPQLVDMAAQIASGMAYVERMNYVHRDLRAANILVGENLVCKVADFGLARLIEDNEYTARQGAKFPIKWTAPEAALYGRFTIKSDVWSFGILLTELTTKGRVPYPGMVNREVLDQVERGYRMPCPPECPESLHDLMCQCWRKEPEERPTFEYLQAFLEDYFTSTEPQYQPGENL
Vascular endothelial growth factor receptor 3 (Homo sapiens), sequence (P35916 whole entry): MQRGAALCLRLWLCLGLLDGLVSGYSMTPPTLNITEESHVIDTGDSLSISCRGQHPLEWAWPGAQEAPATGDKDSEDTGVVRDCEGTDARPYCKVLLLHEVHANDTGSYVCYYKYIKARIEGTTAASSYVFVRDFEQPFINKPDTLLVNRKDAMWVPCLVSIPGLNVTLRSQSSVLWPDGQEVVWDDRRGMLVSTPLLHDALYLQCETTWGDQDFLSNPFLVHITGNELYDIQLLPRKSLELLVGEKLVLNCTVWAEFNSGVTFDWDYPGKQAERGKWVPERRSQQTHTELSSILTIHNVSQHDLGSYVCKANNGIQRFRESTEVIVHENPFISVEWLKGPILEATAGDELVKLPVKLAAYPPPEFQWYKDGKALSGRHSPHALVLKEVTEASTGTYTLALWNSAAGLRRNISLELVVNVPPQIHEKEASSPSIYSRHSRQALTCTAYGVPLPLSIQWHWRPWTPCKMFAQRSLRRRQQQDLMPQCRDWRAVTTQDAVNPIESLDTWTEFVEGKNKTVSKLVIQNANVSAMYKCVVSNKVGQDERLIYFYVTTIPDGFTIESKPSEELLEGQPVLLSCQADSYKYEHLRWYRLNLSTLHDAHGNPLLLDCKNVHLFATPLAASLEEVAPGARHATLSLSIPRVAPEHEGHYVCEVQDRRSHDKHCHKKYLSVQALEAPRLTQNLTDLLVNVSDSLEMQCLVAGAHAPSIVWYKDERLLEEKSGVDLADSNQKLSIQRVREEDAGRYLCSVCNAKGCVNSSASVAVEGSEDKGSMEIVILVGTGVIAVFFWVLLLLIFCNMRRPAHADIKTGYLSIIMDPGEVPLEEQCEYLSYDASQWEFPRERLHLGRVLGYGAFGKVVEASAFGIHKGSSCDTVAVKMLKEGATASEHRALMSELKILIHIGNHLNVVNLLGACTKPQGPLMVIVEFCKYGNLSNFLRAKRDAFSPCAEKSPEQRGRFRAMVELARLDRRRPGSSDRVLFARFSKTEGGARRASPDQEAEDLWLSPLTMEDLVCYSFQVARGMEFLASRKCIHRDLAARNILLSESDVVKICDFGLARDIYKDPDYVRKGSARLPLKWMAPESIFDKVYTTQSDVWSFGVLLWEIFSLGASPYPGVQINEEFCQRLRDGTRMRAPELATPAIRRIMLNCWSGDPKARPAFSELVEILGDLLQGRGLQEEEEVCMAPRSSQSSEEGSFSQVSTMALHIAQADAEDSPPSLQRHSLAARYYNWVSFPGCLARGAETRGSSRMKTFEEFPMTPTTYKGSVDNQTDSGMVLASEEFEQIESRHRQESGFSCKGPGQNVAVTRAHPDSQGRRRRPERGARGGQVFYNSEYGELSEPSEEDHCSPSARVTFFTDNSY

For `Cc1nc(Nc2cc(-c3cccc(NS(=O)(=O)c4ccccc4)c3)n[nH]2)cc(N2CCN(C)CC2)n1`, the Activity [1] was less than 3%, the Activity [2] was less than 3% and the Activity [3] was “inactive”. For the same compound, the inhibition [4] was 31%, the half-life [5] was 4.2 h and the Activity [6] was “Dose-dependent effect”. For the same compound, the GI50 [7] was 21 nM, the Activity [8] was “Active” and the GI50 [9] was 7400 nM. For the same compound, the inhibition [10] was 44%, the Activity [11] was “Active” and the Activity [12] was “Non-toxic”. For the same compound, the inhibition [13] was 24%, the inhibition [14] was 96% and the Activity [15] was “Active”. For the same compound, the GI50 [16] was 27 nM, the inhibition [17] was 18% and the IC50 [18] was 310 nM. The GI50 [19] was greater than 20000 nM, the GI50 [20] was 10000 nM and the inhibition [21] was 27%. For the same compound, the inhibition [22] was 16%, the clearance [23] was 57.4 mL/min/kg and the IC50 [24] was 290 nM. For the same compound, the inhibition [25] was 71%, the AUC(0-inf) [26] was 1400 ng·h/mL and the IC50 [27] was 290 nM. For the same compound, the GI50 [28] was greater than 10000 nM.
